According to PubChem BioAssay AID651877 (Broad Institute, 2012):

Test system: T. cruzi CAI/72 in BESM cells, trypomastigote emergence microscopy
Experiment: cidal versus static activity on T. cruzi, late-stage follow-up, mechanism study for T. cruzi inhibitor project, imaging, CAI/72 strain, BESM host cells, 20-day treatment (AID 651877)
Details: stronger effect = higher value
Summary of the method: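 System: bovine embryo skeletal muscle (BESM) cells infected with T. cruzi CAI/72 / Measured by: daily light-microscopy check for emerging trypomastigotes / Measure: trypomastigote emergence timing, absence indicating cure, delay indicating static effect / Schedule: wash 24 h post-infection, alternate-day dosing 20 days, 38-day washout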

Row | Structure (SMILES) | day of emergence (at 0.25 µM) | day of emergence (at 0.74 µM) | day of emergence (at 2.2 µM) | normalised slope vs benznidazole
1 | O=C(Cn1ccnc1[N+](=O)[O-])NCc1ccccc1 | -14 days | 1 days | 6 days | 8
2 | C[C@@H]1CN([C@@H](C)CO)C(=O)c2cccc(NC(=O)c3ccncc3)c2O[C@H]1CN(C)Cc1ccc(Cl)cc1 | 4 days | 15 days | 17 days | 6
3 | CC(C)N1C[C@@H](C)[C@H](CN(C)Cc2cccc(Oc3ccccc3)c2)Oc2c(NC(=O)c3ccncc3)cccc2C1=O | 18 days | – | – | 66
4 | C[C@@H]1CN([C@@H](C)CO)C(=O)c2cccc(NC(=O)c3ccncc3)c2O[C@H]1CN(C)Cc1cccc(Cl)c1 | 4 days | 17 days | 18 days | 6
5 | C[C@H](CO)N1C[C@H](C)[C@H](CN(C)Cc2ccc(Oc3ccccc3)cc2)Oc2c(NC(=O)c3ccncc3)cccc2C1=O | 4 days | – | – | 70
6 | C[C@@H]1CN([C@H](C)CO)C(=O)c2cccc(NC(=O)c3ccncc3)c2O[C@H]1CN(C)Cc1ccccc1 | 4 days | – | – | 70
7 | C[C@@H]1CN([C@H](C)CO)C(=O)c2cccc(NC(=O)c3ccncc3)c2O[C@H]1CN(C)Cc1ccc(Oc2ccccc2)cc1 | 4 days | 30 days | > 37 days | 5.6
8 | C[C@H]1CN([C@@H](C)CO)C(=O)c2cccc(NC(=O)c3ccncc3)c2O[C@@H]1CN(C)Cc1ccc(Oc2ccccc2)cc1 | 4 days | – | – | 70
9 | C[C@@H]1CN([C@@H](C)CO)C(=O)c2cccc(NC(=O)c3ccncc3)c2O[C@H]1CN(C)Cc1ccc(Oc2ccccc2)cc1 | 4 days | > 37 days | – | 20
10 | C[C@H]1CN([C@@H](C)CO)C(=O)c2cccc(NC(=O)c3ccncc3)c2O[C@H]1CN(C)Cc1ccc(Oc2ccccc2)cc1 | 4 days | – | – | 70
